# Source: PubChem BioAssay (several laboratories)
# This is a sample that favours compounds with a hit; in the whole collection about 9.8% have one here.
# Lmaj promast: reduces viability of Leishmania major promastigotes; resazurin fluorescence viability; actives 9% (n = 200,000); inhibition, % at 10 µM; in the data active = inhibition above about 50%;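 also: promastigotes grown with compound for 44 hours at 28 °C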
# WT yeast gro inh: growth inhibition of WT yeast, mitochondrial fusion screen; mitochondrial fusion phenotypic screen, WT strain; actives 2.1% (n = 190,000); AID 1362; inhibition, % at 10 µM; in the data active = inhibition above about 58%; tested in S. cerevisiae
# m-calpain inh: calpain II (pig) inhibition; purified calpain II, fluorogenic peptide substrate, 30 min; inhibition, % at 16 µM; actives 0.37% (n = 220,000); AID 1236;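 active = inhibition above about 50%, limit read from the data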
# PMI act hi M6P: increases human PMI activity with near-saturating mannose 6-phosphate. AID 1216. actives 0.34% (n = 190,000). activation factor at 20 µM. coupled PMI enzyme assay, resazurin fluorescence, 20 min; hits give high values; 1 = untreated enzyme, 0 = substrate-free blank;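 active = activation factor of 2 or more at 20 µM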
#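 assay system = human phosphomannose isomerase with PGI, G6PDH, diaphorase coupling enzymes | quantity = 15 ng/mL PMI | incubation = enzyme reaction with compound 20 min at room temperature | medium = HEPES pH 7.4 buffer with MgCl2 and Tween-20 | compound dosing = one concentration, 20 µM, in 1% DMSO | measured by = Diaphorase-driven resazurin-to-resorufin fluorescence, excitation 544, emission 590 nm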
# Rad51 HR inh: Rad51 (human) homologous recombination inhibition. Q06609. hRad51 DNA strand exchange, fluorescence dequenching. inhibition, % at 10 µM. actives 0.085% (n = 200,000). AID 1385;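 active = inhibition above 40% at the single screening dose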;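 also: 0% = DMSO control wells and 100% = blanks with heterologous ssDNA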
# Target sequence (Q06609 whole entry, looked up): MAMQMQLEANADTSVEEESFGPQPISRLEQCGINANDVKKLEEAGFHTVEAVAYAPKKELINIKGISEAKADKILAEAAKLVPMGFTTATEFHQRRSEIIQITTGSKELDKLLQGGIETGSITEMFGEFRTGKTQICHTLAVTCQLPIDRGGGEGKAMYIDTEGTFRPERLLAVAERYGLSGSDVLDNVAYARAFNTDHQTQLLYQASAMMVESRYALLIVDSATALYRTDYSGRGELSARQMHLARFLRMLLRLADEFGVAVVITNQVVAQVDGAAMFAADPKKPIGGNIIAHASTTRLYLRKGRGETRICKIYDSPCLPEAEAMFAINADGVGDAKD
#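 Test system: preformed human Rad51 ssDNA filaments; also added: Donor/quencher-labelled 47-bp dsDNA substrate; doses: 10 µM final, single point; times: 37 °C 15-min filament assembly, 30-min compound preincubation, 15-min exchange; detection: FRET fluorescence dequenching, excitation 485 nm, emission 520 nm; read-out basis: Fluorescence-based percent inhibition, control- and blank-normalised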
# PMI activator: activators of human phosphomannose isomerase; actives 0.005% (n = 190,000); P34949; activation factor at 20 µM; purified human PMI, coupled resazurin fluorescence, 20 min; hits give high values; 1 = vehicle control, 0 substrate-free wells;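 active = activation factor of 2 or more at 20 µM, relative to plate controls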
# * marks the source's active call; other numbers are inactive results; i = inactive; x = no result shown.
SMILES,Lmaj promast,WT yeast gro inh,m-calpain inh,PMI act hi M6P,Rad51 HR inh,PMI activator
COc1ccc(CCNC(=O)Cn2nc([N+](=O)[O-])c(Br)c2C)cc1OC,21.0,6.0,27.2,1,x,1.1
CCC(C)(C)n1nnnc1C(c1ccccc1)N1CCN(Cc2ccccc2)CC1 (centres undefined),8.4,0.4,14.5,0.9,-3.5,0.9
COC(=O)c1ccc(C(=O)OC)c(NC(=S)N2CCN(c3cccc(Cl)c3)CC2)c1,73.6*,23.5,4.8,0.9,-1.1,0.8
Cc1cc(NC(=O)CCC(=O)N(Cc2cccs2)C(C(=O)NC2CCCC2)c2cccnc2)no1 (centres undefined),-5.3,-14.7,0.6,0.9,-2.2,0.9
CCOC(=O)N1CCN(CCC(=O)Nc2ccc(Br)cc2)CC1,3.8,-14.9,-5.1,1,-13.9,1
CN(c1ccc([N+](=O)[O-])cc1/C=N/NC(=O)COc1ccccc1)C1CCCCC1,91.0*,19.9,-28.6,0.9,12.8,0.8
COC(=O)N/N=C(\C)c1ccc2ccccc2c1OC(F)F,55.7*,-5.1,-1.2,0.9,0.0,0.9
Cn1c(SCC(=O)NNC(=O)c2ccc(Cl)cc2)nnc1-c1cccnc1,-5.4,-9.0,-5.4,1.1,5.0,1.1
CNC(=O)CSc1cnc2ccccc2n1,-5.3,7.0,25.6,1,-3.5,1.1
COc1ccccc1NS(=O)(=O)c1cccc(NC(=O)Nc2ccc(Cl)cc2)c1,97.2*,9.3,-22.9,0.8,-29.1,0.8
CCCn1nc([N+](=O)[O-])c(C(C#N)c2nc3ccccc3o2)c(Cl)c1=O (centres undefined),-6.1,3.2,-2.3,0.8,9.4,0.8
C/C(CC(=O)Nc1ccc(Cl)c(Cl)c1)=N\NC(=O)C(=O)N1CCCCC1,-4.5,-22.1,1.4,1.1,2.5,1
O=C(NN=C(Cc1ccccc1)Cc1ccccc1)c1ccccc1F,64.2*,-19.8,9.4,0.9,-0.2,0.9
O=C(CSc1nc2ccccc2c(=O)n1-c1ccc(F)cc1)Nc1ccc(Cl)c(S(=O)(=O)N2CCOCC2)c1,94.9*,-8.1,-87.2,1.1,x,1.1
CC[C@@H](C)[C@H](NC(=O)OC(C)(C)C)c1nnc(S(=O)(=O)Cc2cc(C)ccc2C)o1,-3.0,66.1*,9.4,1,-5.2,1
COc1ccc(-c2csc(N=C(N)N)n2)cc1,59.6*,-2.9,28.8,1.1,-24.1,1.1
CCN(CC)CCNC(=O)C12CC3CC(C)(CC(C)(C3)C1)C2,93.9*,-14.1,-10.0,1,-2.4,0.9
Cc1ccc(NC(=O)CSc2nn(-c3ccccc3)c(=S)s2)cc1S(=O)(=O)N(C)C,77.4*,-2.0,2.5,1,5.5,1
Cc1cc(C)c(C)c(S(=O)(=O)N2CCN(c3ccc(O)cc3)CC2)c1C,55.0*,13.4,-3.8,0.8,-1.0,0.7
COCCNC(=O)C1CCN(S(=O)(=O)c2c(C)noc2/C=C/c2cccs2)CC1,x,x,34.6,x,-6.2,x
O=C(Nc1nc2cc3c(cc2s1)OCCO3)c1cccc(N2C(=O)CCC2=O)c1,55.3*,8.8,-68.6,1,-5.3,0.9
COc1ccc2occ(C(=O)c3coc4ccc(O)c(CN(C)C)c34)c2c1,75.4*,10.0,10.4,0.7,3.0,1
CCOCCCNC(=S)NCCCNc1nc2ccc(C)cc2cc1C#N,18.6,-4.7,-233.6,2.1*,-0.2,1.6
C/C(=N\Nc1nc2c(s1)CCCC2)c1ccc(Cl)cc1,46.2,71.6*,-7.5,1.8,-3.2,1.3
CSc1ccc(NC(=O)Nc2ccc(C(=O)NCC(=O)O)cc2)cc1,x,x,16.9,x,-8.1,x
SMILES,Lmaj promast,WT yeast gro inh,m-calpain inh,PMI act hi M6P,Rad51 HR inh,PMI activator
COc1ccc(-c2ncncc2-c2csc(C)n2)c(O)c1OC,2.2,8.6,-7.5,1,8.8,1
Cc1ccc(CN2CCSc3ccc(C(=O)NCc4ccccn4)cc32)cc1,13.7,37.6,i,1.1,26.4,1.1
O=C(NNC(=O)c1c(F)cccc1F)c1ccccc1-n1cccc1,-2.4,-15.6,-3.4,1.1,4.9,1.1
Cc1ccc(S(=O)(=O)CC(=O)c2ccc3c(c2)OCCO3)cc1,x,x,8.5,x,-12.4,x
CC(C)(C)NC(=S)NCc1ccc2c(c1)OCO2,56.4*,-3.0,9.9,1.1,6.3,1.1
COc1ccc(/C=N/Nc2ncccc2[N+](=O)[O-])c(OC)c1,13.1,2.7,12.2,1,9.2,1
